Laboratory results published in ChEMBL document CHEMBL3860040, “Purine-Type Compounds Induce Microtubule Fragmentation and Lung Cancer Cell Death through Interaction with Katanin” (J Med Chem, 2016).
Active and inactive are the calls of the source. The calls are words filed in the database; no cut-off is given here.

How the values were obtained:
[1] = Cytotoxicity against human NCI-H1975 cells harboring EGFR T790M mutant assessed as decrease in cell viability after 72 hrs by MTT assay; assay type: functional, cell-based; settings: NCI-H1975, 72 h
[2] = molecular target: Katanin p60 ATPase-containing subunit A1 (Homo sapiens) (UniProt O75449); test: Induction of katanin p60 subunit-mediated JNK signaling pathway activation in human NCI-H1975 cells assessed as increase in JNK phosphorylation at T183/Y185 and T221/Y223 residues at 300 nM after 9 hrs by phospho-kinase antibody array method; assay type: cell-based
How it was run: (§1)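 H1975 cells seeded overnight, exposed to 300 nM for 9 h; DMSO-treated cells as controls. Lysates rocked 30 min at 4 °C and spun at 14,000×g for 30 min. Equal BCA-quantified protein applied to a human phospho-kinase antibody array; spot density measured by densitometry.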

[3] = molecular target: Katanin p60 ATPase-containing subunit A1 (Homo sapiens) (UniProt O75449); test: Induction of katanin p60 subunit-mediated microtubule fragmentation in human NCI-H1975 cells assessed as alpha-tubulin level in soluble form at 300 nM after 12 hrs by gel filtration chromatography/immunoblot analysis; assay type: cell-based
How it was run: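 H1975 cells treated with 300 nM or vehicle for 12 h; soluble extracts made in IP lysis buffer. Run on a Toyopearl HW-65F gel filtration column equilibrated in IP lysis buffer, collecting 0.5 mL fractions. Fractions separated by 10% SDS–PAGE and α-tubulin detected by immunoblot.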

[4] = molecular target: Katanin p60 ATPase-containing subunit A1 (Homo sapiens) (UniProt O75449); test: Induction of katanin p60 subunit-mediated JNK signaling pathway activation assessed as increase in c-Jun phosphorylation level at S63 residues in human NCI-H1975 cells at 300 nM after 6 to 12 hrs by immunoblot analysis; assay type: cell-based
How it was run: (§2)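 H1975 cells treated with 300 nM for 6 h and 12 h, lysed, and phospho-JNK and phospho-c-Jun detected by immunoblot with ECL. Three independent experiments.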

[5] = molecular target: Katanin p60 ATPase-containing subunit A1 (Homo sapiens) (UniProt O75449); test: Induction of katanin p60 subunit-mediated microtubule fragmentation in human NCI-H1975 cells assessed as alpha-tubulin level in polymer form at 300 nM after 1 hr by immunoblot analysis (reference value: 63%); assay type: cell-based
[6] = molecular target: Katanin p60 ATPase-containing subunit A1 (Homo sapiens) (UniProt O75449); test: Induction of katanin p60 subunit-mediated microtubule fragmentation in human NCI-H1975 cells at 300 nM after 12 hrs by DAPI staining based confocal laser microscopy; assay type: cell-based
How it was run: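 H1975 cells treated 12 h, fixed in 3.7% cold paraformaldehyde and permeabilized with 0.1% Triton X-100. Stained with anti-α-tubulin at 37 °C for 1 h, then FITC secondary (1:100) at 37 °C for 1 h. Mounted with DAPI and imaged by confocal microscopy.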

[7] = molecular target: Katanin p60 ATPase-containing subunit A1 (Homo sapiens) (UniProt O75449); test: Induction of katanin p60 subunit-mediated JNK signaling pathway activation in human NCI-H1975 cells assessed as increase in c-Jun phosphorylation at S63 residues at 300 nM after 9 hrs by phospho-kinase antibody array method; assay type: cell-based; how it was run: as §1
[8] = molecular target: Katanin p60 ATPase-containing subunit A1 (Homo sapiens) (UniProt O75449); test: Induction of katanin p60 subunit-mediated microtubule fragmentation in human NCI-H1975 cells assessed as alpha-tubulin level in soluble form at 300 nM after 1 hr by immunoblot analysis (reference value: 37%); assay type: cell-based
[9] = molecular target: Katanin p60 ATPase-containing subunit A1 (Homo sapiens) (UniProt O75449); test: Induction of katanin p60 subunit-mediated JNK signaling pathway activation assessed as increase in phosphorylation level at T183/Y185 residues in human NCI-H1975 cells at 300 nM after 6 to 12 hrs by immunoblot analysis; assay type: cell-based; how it was run: as §2
[10] = molecular target: Katanin p60 ATPase-containing subunit A1 (Homo sapiens) (UniProt O75449); test: Induction of katanin p60 subunit-mediated microtubule fragmentation in human NCI-H1975 cells assessed as alpha-tubulin level in polymer form at 600 nM after 1 hr by immunoblot analysis (reference value: 63%); assay type: cell-based
[11] = molecular target: Katanin p60 ATPase-containing subunit A1 (Homo sapiens) (UniProt O75449); test: Induction of katanin p60 subunit-mediated microtubule fragmentation in human NCI-H1975 cells assessed as alpha-tubulin level in soluble form at 600 nM after 1 hr by immunoblot analysis (reference value: 37%); assay type: cell-based
[12] = molecular target: Katanin p60 ATPase-containing subunit A1 (Homo sapiens) (UniProt O75449); test: Binding affinity to katanin p60 subunit in human NCI-H1975 cell lysate using biotin-labeled compound preincubated for 24 hrs followed by streptavidin-conjugated beads addition measured after 2 hrs by immunoblot analysis; assay type: cell-free
How it was run: (§3)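 H1975 lysate incubated 24 h with biotinylated probe or with a purine-free linker as control. Bound proteins detected by immunoblot; three independent experiments.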

[13] = molecular target: Katanin p80 WD40 repeat-containing subunit B1 (Homo sapiens) (UniProt Q9BVA0); test: Binding affinity to katanin p80 subunit in human NCI-H1975 cell lysate using biotin-labeled compound preincubated for 24 hrs followed by streptavidin-conjugated beads addition measured after 2 hrs by immunoblot analysis; assay type: cell-free; how it was run: as §3
Katanin p80 WD40 repeat-containing subunit B1 (Homo sapiens), sequence (Q9BVA0 whole entry): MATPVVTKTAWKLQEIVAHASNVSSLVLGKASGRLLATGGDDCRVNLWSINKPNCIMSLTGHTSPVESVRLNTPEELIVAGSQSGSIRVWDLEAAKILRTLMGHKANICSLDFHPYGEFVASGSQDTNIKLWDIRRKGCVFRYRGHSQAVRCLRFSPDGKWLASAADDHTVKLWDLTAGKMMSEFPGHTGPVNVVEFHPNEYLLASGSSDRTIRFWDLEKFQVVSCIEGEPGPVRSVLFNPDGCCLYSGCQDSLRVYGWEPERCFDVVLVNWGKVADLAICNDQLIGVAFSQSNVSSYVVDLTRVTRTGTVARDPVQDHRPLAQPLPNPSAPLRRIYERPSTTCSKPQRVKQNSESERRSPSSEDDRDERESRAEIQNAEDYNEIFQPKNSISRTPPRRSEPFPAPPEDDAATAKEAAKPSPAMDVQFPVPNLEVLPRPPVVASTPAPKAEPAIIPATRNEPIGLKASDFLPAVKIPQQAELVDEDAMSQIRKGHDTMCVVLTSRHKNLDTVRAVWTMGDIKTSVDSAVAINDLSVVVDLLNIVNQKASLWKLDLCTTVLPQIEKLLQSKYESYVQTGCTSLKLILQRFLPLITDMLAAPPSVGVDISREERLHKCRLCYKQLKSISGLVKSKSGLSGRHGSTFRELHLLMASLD

Katanin p60 ATPase-containing subunit A1 (Homo sapiens), sequence (O75449 whole entry, the tested form may be a part): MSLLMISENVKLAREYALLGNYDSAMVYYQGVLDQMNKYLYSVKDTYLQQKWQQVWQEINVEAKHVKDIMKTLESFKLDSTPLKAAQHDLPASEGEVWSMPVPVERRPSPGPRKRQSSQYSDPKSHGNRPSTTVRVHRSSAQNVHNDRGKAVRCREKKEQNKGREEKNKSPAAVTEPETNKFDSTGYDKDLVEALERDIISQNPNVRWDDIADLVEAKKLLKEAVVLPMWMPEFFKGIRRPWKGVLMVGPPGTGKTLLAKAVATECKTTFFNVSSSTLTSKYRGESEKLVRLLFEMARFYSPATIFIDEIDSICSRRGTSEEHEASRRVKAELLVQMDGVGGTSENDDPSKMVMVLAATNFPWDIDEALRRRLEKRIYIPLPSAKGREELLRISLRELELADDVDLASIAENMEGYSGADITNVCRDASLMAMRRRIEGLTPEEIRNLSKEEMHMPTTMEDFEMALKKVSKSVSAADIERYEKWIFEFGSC

CCCCOc1ccc(-c2nc(C(N)=O)c3[nH]c(=O)n(-c4ccccc4OC)c3n2)cc1
IC50 [1]: 4.66 µM

CCCCCCOc1ccc(-c2nc(C(N)=O)c3[nH]c(=O)n(-c4ccccc4OC)c3n2)cc1
IC50 [1]: > 5 µM

CCOc1ccc(-c2nc(C(N)=O)c3[nH]c(=O)n(-c4cccc(C(=O)O)c4)c3n2)cc1
IC50 [1]: 7.91 µM

CCOc1ccc(-c2nc(C(N)=O)c3[nH]c(=O)n(-c4cccc(C(=O)NCCCCCNC(=O)OC(C)(C)C)c4)c3n2)cc1
IC50 [1]: > 10 µM

CCOc1ccc(-c2nc(C(N)=O)c3[nH]c(=O)n(-c4ccccc4OC)c3n2)cc1
Activity [2]: Active | Activity [3]: Active | Activity [4]: Active | Activity [5]: 32% | Activity [6]: Active | Activity [7]: Active | Activity [8]: 68% | Activity [9]: Active | Activity [10]: 25% | Activity [11]: 75%

CCOc1ccc(-c2nc(C(N)=O)c3[nH]c(=O)n(-c4cccc(C(=O)NCCCCCNC(=O)CCCC[C@@H]5SC[C@@H]6NC(=O)N[C@@H]65)c4)c3n2)cc1
IC50 [1]: 26.3 µM | Activity [12]: Active | Activity [13]: Active

COC(=O)c1cccc(-n2c(=O)[nH]c3c(C(N)=O)nc(-c4ccc(-c5ccccc5)cc4)nc32)c1
IC50 [1]: > 20 µM
